# An excerpt weighted towards active compounds, which were near 5.9% of everything screened.
# T cruzi growth: T. cruzi proliferation inhibition. AID 624255. inhibition, % at 8.34 µM. T. cruzi beta-gal in NIH3T3, GalScreen luminescence, 90 h. 77,000 compounds, 5.9% hits;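 active means mean inhibition above about 93%, with at least 55% of replicates each passing it, limit read from the data, passing the limit was not always enough; inconclusive means only one of those two conditions holds; inactive means neither condition holds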
# GASC1 inh: KDM4C (human) demethylase inhibition; Q9H3R0; GST-KDM4C 2-372, H3K9me3 peptide, LANCE TR-FRET; inhibition, % at 12.5 µM; 96,000 compounds, 0.15% hits;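 active means mean replicate inhibition above about 25%, with at least 55% of replicates also reaching it, limit read from the data, passing the limit was not always enough; inconclusive means only one of those two conditions met; inactive means neither condition met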
#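 Test system – GST-tagged GASC-1 (JMJD2C) catalytic fragment, aa 2-372 · Medium – HEPES buffer, pH 7.5, plus ascorbate · Reagent – H3K9me3 peptide with Fe(II)/2OG · Compound – one test concentration per compound · Timing – 30 min reaction, 60 min detection, RT · Technique – TR-FRET with Eu antibody and ULight streptavidin, EDTA stop · Read-out basis – inhibition from TR-FRET ratio decrease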
# Pf Dd2 inh: blocks growth of Plasmodium falciparum Dd2 parasites | 94,000 compounds, 2.3% hits | P. falciparum Dd2 growth, SYBR Green, 72 h; stronger effect = lower value | activity change, % at 10 µM; in the data active means activity change below about -80%; inconclusive means no clear call, values can overlap the other calls
# IDH1 mut inh: blocks human IDH1 R132H reductase activity. diaphorase/resazurin fluorescence, 60 min. 70,000 compounds, 0.18% hits. inhibition, % at 10 µM; in the data active means inhibition above about 34%; inconclusive means no clear call, values can overlap the other calls; inactive means below about 11%;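 further: 0% = DMSO and 100% = no enzyme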
# Target sequence (O75874 whole entry R132H): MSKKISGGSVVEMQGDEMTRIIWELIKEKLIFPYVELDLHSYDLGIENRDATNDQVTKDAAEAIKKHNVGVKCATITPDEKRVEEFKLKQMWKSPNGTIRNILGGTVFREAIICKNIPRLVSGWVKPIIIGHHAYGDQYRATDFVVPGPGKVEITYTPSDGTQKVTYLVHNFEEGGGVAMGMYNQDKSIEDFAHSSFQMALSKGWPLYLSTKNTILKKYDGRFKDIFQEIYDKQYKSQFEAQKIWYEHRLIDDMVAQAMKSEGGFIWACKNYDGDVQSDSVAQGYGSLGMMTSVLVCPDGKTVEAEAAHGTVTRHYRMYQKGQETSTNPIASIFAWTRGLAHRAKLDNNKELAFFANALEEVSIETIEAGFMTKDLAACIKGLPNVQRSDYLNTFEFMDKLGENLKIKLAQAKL
# Numbers without * were called inactive; u = inconclusive; x = not tested or not shown.
SMILES,T cruzi growth,GASC1 inh,Pf Dd2 inh,IDH1 mut inh
COc1ccc2c3c([nH]c2c1)[C@H](CO)N(Cc1cccc(Cl)c1)CC31CN(C(C)=O)C1,x,0,-83*,x
Cc1ccc(NC(=O)Cn2cc(C(=O)c3cccs3)c3ccccc32)cc1Cl,x,x,x,0
O=C(C[C@@H]1CC[C@@H]2[C@H](COC[C@@H](O)CN2Cc2cccc(C(F)(F)F)c2)O1)NCc1ccccc1,34,-1,7,x
Cc1ccccc1-c1nnc(SCC(=O)Nc2ccc(N3CCOCC3)cc2)o1,x,x,x,0
C[C@@H]1CN([C@@H](C)CO)C(=O)c2cc(NC(=O)Nc3ccccc3)ccc2O[C@@H]1CN(C)Cc1ccc(C(=O)Nc2ccccc2N)cc1,48,-2,-83*,x
CCCC(=O)Nc1ccc2c(c1)OC[C@@H](C)N(Cc1cccc(F)c1)C[C@@H](C)[C@H](OC)CN(C)C2=O,90,2,-87*,-1
COc1ccc(S(=O)(=O)N(C)C[C@H]2OCCCC[C@@H](C)Oc3ccc(NC(=O)Nc4ccc(F)cc4)cc3C(=O)N([C@H](C)CO)C[C@H]2C)cc1,u,-3,-80,-2
O=C(c1cccc(F)c1)N1CC(=O)N2[C@H](C1)[C@@H](c1ccc(-c3cccnc3)cc1)[C@@H]2CO,x,-2,-88*,x
Fc1ccccc1-c1n[nH]c(=S)n1CCCN1CCOCC1,x,x,x,0
CO[C@@H]1CN(C)C(=O)c2ccc(NC(=O)C3CC3)cc2OC[C@@H](C)N(Cc2cc(F)ccc2F)C[C@H]1C,50,1,-87*,0
COc1cccc(S(=O)(=O)N(C)C[C@H]2Oc3ncc(-c4cccc(C(=O)N(C)C)c4)cc3C(=O)N([C@H](C)CO)C[C@@H]2C)c1,14,0,-84*,-20
CC(C)NC(=O)Nc1cccc2c1O[C@H](CN(C)C(=O)Nc1ccc(C(F)(F)F)cc1)[C@@H](C)CN([C@H](C)CO)C2=O,27,-4,0,x
COc1ccc(NC(=O)Nc2ccc3c(c2)C(=O)N([C@H](C)CO)C[C@@H](C)[C@@H](CN(C)S(=O)(=O)c2ccc(F)cc2)OCCCC[C@@H](C)O3)cc1,96,-1,-81*,0
COc1ccc2c3c(n(C)c2c1)[C@H](CO)N(Cc1ccccc1)CC31CCN(C(=O)C2CC2)CC1,x,-2,-83*,x
Cc1ccc(S(=O)(=O)N(C)C[C@H]2OCCCC[C@@H](C)Oc3ccc(NC(=O)C4CCCCC4)cc3C(=O)N([C@H](C)CO)C[C@@H]2C)cc1,0,2,-55,x
CN(C)c1ccc2c(c1)[C@H]1C[C@H](CC(=O)NCc3ccccn3)O[C@H](CO)[C@H]1O2,0,34*,-14,-3
C[C@@H]1CCCCO[C@H](CN(C)S(=O)(=O)c2ccc(Cl)cc2)[C@@H](C)CN([C@@H](C)CO)C(=O)c2cc(NS(=O)(=O)c3ccc(F)cc3)ccc2O1,86,1,-56,x
O=S(=O)(NCc1ccccn1)c1ccc(Cl)c(Cl)c1Cl,x,x,x,0
CCCC(=O)N1CC2(C1)CN(Cc1ccc(Cl)cc1)[C@@H](CO)c1[nH]c3cc(OC)ccc3c12,x,-1,-92*,x
Cc1ccc(S(=O)(=O)N(CC(N)=O)c2ccc(Cl)c(Cl)c2)cc1,x,x,x,0
C[C@H]1CN([C@@H](C)CO)C(=O)c2cccc(NC(=O)CCCCCC(=O)Nc3ccccc3N)c2O[C@@H]1CN(C)Cc1ccc(-c2ccccc2)cc1,x,13,-93*,3
C[C@H](CO)N1C[C@H](C)[C@H](CN(C)Cc2ccc(C(=O)Nc3ccccc3N)cc2)Oc2ccc(NC(=O)Nc3ccc(C(F)(F)F)cc3)cc2C1=O,x,0,-80*,0
CC(=O)N[C@H]1[C@H](O[C@H]2CC[C@@]3(C)C(CC[C@]4(C)C3CC=C3[C@@H]5CC(C)(C)CC[C@]5(C(=O)OC5OCC(O)C(O)C5O)C(O)C[C@]34C)C2(C)C)O[C@H](COC2OCC(O)C(OC3OCC(O)C(O)C3O)C2O)[C@@H](O[C@@H]2O[C@@H](C)[C@H](O)[C@@H](O)[C@H]2O[C@@H]2O[C@@H](C)[C@H](O)[C@@H](O)[C@H]2O)[C@@H]1O (stereo not given in full),x,x,x,0
C[C@@H]1CN([C@@H](C)CO)C(=O)c2cc(NC(=O)Nc3ccc(C(F)(F)F)cc3)ccc2O[C@@H](C)CCCCO[C@@H]1CN(C)S(=O)(=O)c1cccs1,37,-1,-56,2
C[C@@H]1CCCCO[C@H](CN(C)C(=O)Nc2ccc3c(c2)OCO3)[C@H](C)CN([C@H](C)CO)C(=O)c2cc(NC(=O)C3CCCCC3)ccc2O1,47,-2,-86*,x
SMILES,T cruzi growth,GASC1 inh,Pf Dd2 inh,IDH1 mut inh
COc1ccc(NC(=O)N(C)C[C@@H]2Oc3ncc(/C=C/c4ccccc4)cc3C(=O)N([C@H](C)CO)C[C@@H]2C)cc1,u,2,-57,2
C/C=C/c1ccc2c(c1)[C@H]1[C@H](CCN1S(=O)(=O)c1ccccc1C)[C@@H](CO)N2,x,-4,-87*,x
COc1ccc(-c2ccc([C@H]3[C@H]4CN(CC5CCOCC5)CCCCN4[C@H]3CO)cc2)cc1,-2,0,-22,x
CC(C)NC(=O)Nc1cccc2c1O[C@H](CN(C)Cc1ccc(-c3ccccc3)cc1)[C@H](C)CN([C@@H](C)CO)C2=O,-42,-2,-85*,x
OC[C@@H]1Nc2ccc(C#Cc3cccc(F)c3)cc2[C@@H]2NCC[C@H]12,x,2,-91*,x
COc1ccc(NC(=O)Nc2ccc3c(c2)C(=O)N([C@H](C)CO)C[C@@H](C)[C@H](CN(C)S(=O)(=O)c2ccc(F)cc2)OCCCC[C@@H](C)O3)cc1,118,-2,-82*,5
Cc1ccccc1S(=O)(=O)N1CCCCN2[C@H](CO)[C@@H](c3ccc(C#CCN(C)C)cc3)[C@@H]2C1,30,3,-17,x
Cc1cccc(-c2ccc([C@@H]3[C@H](CO)N4CCCCN(CCC(F)(F)F)C[C@@H]34)cc2)c1,84,-1,-81*,x
C[C@H](CO)N1C[C@H](C)[C@H](CN(C)Cc2ccc(-c3ccccc3)cc2)OCc2ccccc2-c2c(n(C)c3ccccc23)C1=O,x,-1,u,x
C[C@@H]1CN([C@H](C)CO)C(=O)c2cc(NC(=O)Nc3ccccc3)ccc2O[C@@H](C)CCCCO[C@H]1CN(C)S(=O)(=O)c1ccc(Cl)cc1,-6,-3,-81*,2
COc1ccc2c3c(n(C)c2c1)[C@@H](CO)N(C(=O)C1CCC1)CC31CN(C(=O)Nc2cccc(F)c2)C1,x,-3,-87*,x
COC1OC(OC)C(O)(CC[C@@]2(O)[C@H](C)C[C@@H](O)C3[C@@](C)(CO)CCC[C@]32C)C1O (stereo not given in full),x,x,x,0
CCCC#Cc1ccc2c(c1)O[C@H](CN(C)C(=O)Nc1ccc(OC)cc1)[C@H](C)CN([C@@H](C)CO)S2(=O)=O,86,1,-51,x
C[C@H](NC(=O)C[C@H]1C[C@@H]2c3cc(NS(=O)(=O)c4ccc(F)cc4)ccc3O[C@@H]2[C@H](CO)O1)c1ccccc1,23,0,-22,0
COc1ccc2c3c(n(C)c2c1)[C@@H](CO)N(C(=O)C1CC1)CC31CN(C(=O)Nc2cccc(F)c2)C1,x,-2,-88*,x

# High-throughput results (PubChem BioAssay)
